Measured values: ChEMBL document CHEMBL4257570, “Discovery and optimization of a novel series of pyrazolyltetrahydropyran N-type calcium channel (Cav 2.2) blockers for the treatment of pain” (Bioorg Med Chem Lett, 2018)
pIC50: −log10 of the molar value. Activity calls are given as the source filed them.

What was measured:
[1] = target: T1, Voltage-dependent N-type calcium channel subunit alpha-1B (Homo sapiens, UniProt Q00975); test: Inhibition of high frequency stimulation-induced Cav2.2 (unknown origin) expressed in HEK293 cells at -80 mV holding membrane potential by automated patch clamp assay; format: cell-based
Target sequence in this assay (Q00975 whole entry): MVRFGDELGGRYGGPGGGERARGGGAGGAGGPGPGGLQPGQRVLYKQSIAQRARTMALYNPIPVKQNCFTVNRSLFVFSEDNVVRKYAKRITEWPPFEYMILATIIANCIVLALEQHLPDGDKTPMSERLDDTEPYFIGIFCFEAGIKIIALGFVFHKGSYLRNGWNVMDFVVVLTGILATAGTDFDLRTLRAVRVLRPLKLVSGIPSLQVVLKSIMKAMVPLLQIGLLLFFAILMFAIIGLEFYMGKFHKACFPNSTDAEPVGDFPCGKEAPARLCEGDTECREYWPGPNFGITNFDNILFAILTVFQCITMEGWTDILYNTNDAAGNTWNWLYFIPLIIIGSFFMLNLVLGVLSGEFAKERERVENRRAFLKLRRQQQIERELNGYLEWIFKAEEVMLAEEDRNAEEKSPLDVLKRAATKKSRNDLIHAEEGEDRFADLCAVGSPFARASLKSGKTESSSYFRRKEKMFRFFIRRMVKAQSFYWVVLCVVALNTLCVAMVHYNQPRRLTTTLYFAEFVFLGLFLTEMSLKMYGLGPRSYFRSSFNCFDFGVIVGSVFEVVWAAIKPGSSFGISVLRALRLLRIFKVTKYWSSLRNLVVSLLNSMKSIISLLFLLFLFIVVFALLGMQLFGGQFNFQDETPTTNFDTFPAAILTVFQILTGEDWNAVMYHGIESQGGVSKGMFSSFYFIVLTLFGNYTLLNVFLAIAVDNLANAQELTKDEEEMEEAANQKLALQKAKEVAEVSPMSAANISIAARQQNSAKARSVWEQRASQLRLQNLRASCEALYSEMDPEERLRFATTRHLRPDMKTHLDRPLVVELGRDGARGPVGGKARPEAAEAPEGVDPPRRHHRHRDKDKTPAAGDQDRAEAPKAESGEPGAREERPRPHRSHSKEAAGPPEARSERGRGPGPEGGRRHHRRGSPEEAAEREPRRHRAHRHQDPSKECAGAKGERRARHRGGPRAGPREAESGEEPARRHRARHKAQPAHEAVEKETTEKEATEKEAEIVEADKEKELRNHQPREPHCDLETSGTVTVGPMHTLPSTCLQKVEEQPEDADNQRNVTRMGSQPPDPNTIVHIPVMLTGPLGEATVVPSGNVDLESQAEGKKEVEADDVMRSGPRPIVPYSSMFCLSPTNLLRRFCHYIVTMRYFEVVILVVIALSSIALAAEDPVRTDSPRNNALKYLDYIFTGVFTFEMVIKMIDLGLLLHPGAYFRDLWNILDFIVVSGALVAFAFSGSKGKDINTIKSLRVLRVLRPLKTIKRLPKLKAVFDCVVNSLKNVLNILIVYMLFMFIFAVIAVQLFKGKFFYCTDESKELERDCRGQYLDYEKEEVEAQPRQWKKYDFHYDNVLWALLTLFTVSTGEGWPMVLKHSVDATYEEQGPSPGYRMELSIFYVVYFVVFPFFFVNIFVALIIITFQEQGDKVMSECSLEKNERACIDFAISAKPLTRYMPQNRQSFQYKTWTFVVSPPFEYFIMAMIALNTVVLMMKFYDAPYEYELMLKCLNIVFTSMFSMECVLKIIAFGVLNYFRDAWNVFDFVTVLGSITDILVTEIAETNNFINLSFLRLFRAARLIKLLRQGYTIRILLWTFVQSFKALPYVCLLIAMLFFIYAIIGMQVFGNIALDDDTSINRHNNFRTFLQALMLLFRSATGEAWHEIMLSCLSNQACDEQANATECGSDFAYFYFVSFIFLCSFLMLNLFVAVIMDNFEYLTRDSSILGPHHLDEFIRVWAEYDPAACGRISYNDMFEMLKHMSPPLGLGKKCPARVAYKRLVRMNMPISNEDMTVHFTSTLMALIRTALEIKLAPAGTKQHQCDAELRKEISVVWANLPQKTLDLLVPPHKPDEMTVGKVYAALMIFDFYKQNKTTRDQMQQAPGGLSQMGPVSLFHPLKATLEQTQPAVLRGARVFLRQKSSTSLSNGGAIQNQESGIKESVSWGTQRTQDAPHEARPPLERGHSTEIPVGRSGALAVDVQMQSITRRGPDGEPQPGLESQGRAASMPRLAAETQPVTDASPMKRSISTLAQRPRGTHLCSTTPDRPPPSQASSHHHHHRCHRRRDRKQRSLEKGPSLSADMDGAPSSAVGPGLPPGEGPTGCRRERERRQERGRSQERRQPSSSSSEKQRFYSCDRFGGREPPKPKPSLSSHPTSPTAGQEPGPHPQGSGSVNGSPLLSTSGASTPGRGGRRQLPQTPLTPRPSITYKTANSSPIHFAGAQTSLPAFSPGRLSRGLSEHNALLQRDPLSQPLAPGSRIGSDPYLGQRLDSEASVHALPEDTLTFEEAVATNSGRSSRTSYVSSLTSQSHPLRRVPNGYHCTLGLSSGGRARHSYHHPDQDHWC

[2] = target: T1, Voltage-dependent N-type calcium channel subunit alpha-1B; test: Inhibition of low frequency stimulation-induced Cav2.2 (unknown origin) expressed in HEK293 cells at -80 mV holding membrane potential by automated patch clamp assay; format: cell-based
Target sequence in this assay (Q00975 whole entry): as above

[3] = Cmax in rat at 6 mg/kg, po; format: ADME, organism-based; set-up: dose 6 mg/kg, route oral; conditions: in vivo
Procedure, shortened: (§1)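 Rat PK: oral and intravenous dosing of the same compound in 20% hydroxypropyl-β-cyclodextrin, at 10.0/2.0 or 6.0/1.2 mg/kg po/iv.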

L-type calcium channel = L-type calcium channel (Homo sapiens, UniProt O60840+Q01668+Q13698+Q13936); test: Inhibition of L-type calcium channel (unknown origin) at 1 uM relative to control; format: protein assay
[4] = target: T1, Voltage-dependent N-type calcium channel subunit alpha-1B; test: Inhibition of Cav2.2 (unknown origin) expressed in HEK293 cells assessed as decrease in KCl depolarization-induced Ca2+ influx measured for 5 mins by fluorescence based FDSS assay; format: cell-based
Target sequence in this assay (Q00975 whole entry): as above

Rattus norvegicus [5] = test: Antiinflammatory activity in rat model of complete Freund's adjuvant-induced inflammatory pain assessed as reduction in thermal hyperalgesia by measuring radiant heat latency at 30 mg/kg, po measured after 180 mins post dose; format: functional, organism-based
Procedure, shortened: (§2)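 CFA rats were confirmed thermally hypersensitive by radiant heat latency (75% cut-off) on test day. They were then dosed p.o. at 2.5 mL/kg with 30 mg/kg in 10% NMP/20% Solutol, or vehicle alone. Paw withdrawal latency to radiant heat was read at 30, 60, 120, 180 and 300 min post-dose. One-way ANOVA with Dunnett's post test.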

[6] = Drug uptake in spinal cord of rat model of complete Freund's adjuvant-induced inflammatory pain at 30 mg/kg, po after 1 hr; format: ADME, organism-based; conditions: read-out: Drug uptake
Procedure, shortened: (§3)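 In separate studies, drug levels in plasma, brain and spinal cord were measured in rats after a 30 mg/kg p.o. dose, sampled at 1 h or 2 h.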

[7] = Clearance in rat at 6 mg/kg, po or 1.2 mg/kg, iv; format: ADME, organism-based; conditions: in vivo; procedure, shortened: as §1
[8] = AUClast in rat at 6 mg/kg, po; format: ADME, organism-based; set-up: dose 6 mg/kg, route oral, time 0 - last; conditions: in vivo; procedure, shortened: as §1
Rattus norvegicus [9] = test: Antiinflammatory activity in rat model of complete Freund's adjuvant-induced inflammatory pain assessed as reduction in thermal hyperalgesia by measuring radiant heat latency at 30 mg/kg, po measured after 30 mins post dose; format: functional, organism-based; procedure, shortened: as §2
[10] = Oral bioavailability in rat at 6 mg/kg; format: ADME, organism-based; conditions: in vivo; procedure, shortened: as §1
[11] = Drug uptake in brain of rat model of complete Freund's adjuvant-induced inflammatory pain at 30 mg/kg, po after 1 hr; format: ADME, organism-based; conditions: read-out: Drug uptake; procedure, shortened: as §3
[12] = Volume of distribution at steady state in rat at 6 mg/kg, po or 1.2 mg/kg, iv; format: ADME, organism-based; conditions: in vivo, read-out: Vdss; procedure, shortened: as §1
[13] = Half life in rat at 1.2 mg/kg, iv; format: ADME, organism-based; conditions: in vivo; procedure, shortened: as §1
[14] = target: Voltage-gated inwardly rectifying potassium channel KCNH2 (Homo sapiens, UniProt Q12809); test: Inhibition of human ERG
[15] = Plasma concentration in rat model of complete Freund's adjuvant-induced inflammatory pain at 30 mg/kg, po after 1 hr; format: ADME, organism-based; procedure, shortened: as §3
[16] = Metabolic stability of human liver microsomes assessed as parent compound remaining after 10 mins; format: ADME, microsome; conditions: read-out: Stability
[17] = Metabolic stability of rat liver microsomes assessed as parent compound remaining after 10 mins; format: ADME, microsome; conditions: read-out: Stability
[18] = target: T1, Voltage-dependent N-type calcium channel subunit alpha-1B; test: Inhibition of high frequency stimulation-induced Cav2.2 (unknown origin) expressed in HEK293 cells at 5 uM at -80 mV holding membrane potential by automated patch clamp assay relative to control; format: cell-based
Procedure, shortened: (§4)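 Automated whole-cell patch clamp (QPatch-HT) on HEK293 cells stably expressing Cav2.2. Each trial was the 4th train at each drug concentration. 60 μM CdCl2 set the 0% level, and vehicle-treated cells were used to correct for rundown.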
Target sequence in this assay (Q00975 whole entry, looked up): as the sequence (Q00975 whole entry) above

[19] = target: T1, Voltage-dependent N-type calcium channel subunit alpha-1B; test: Inhibition of low frequency stimulation-induced Cav2.2 (unknown origin) expressed in HEK293 cells at 5 uM at -80 mV holding membrane potential by automated patch clamp assay relative to control; format: cell-based; procedure, shortened: as §4
Target sequence in this assay (Q00975 whole entry, looked up): as the sequence (Q00975 whole entry) above

[20] = Volume of distribution at steady state in rat at 10 mg/kg, po or 2 mg/kg, iv; format: ADME, organism-based; conditions: in vivo, read-out: Vdss; procedure, shortened: as §1
[21] = Clearance in rat at 10 mg/kg, po or 2 mg/kg, iv; format: ADME, organism-based; conditions: in vivo; procedure, shortened: as §1
Rattus norvegicus [22] = test: Antinociceptive activity in Sprague-Dawley rat model of CCI-induced neuropathic pain assessed as reduction in acetone-induced nocifensive response at 30 mg/kg, po measured after 3 hrs relative to control; format: functional
Procedure, shortened: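 CCI rats were given 30 mg/kg p.o. in 10% Solutol/20% HP-β-CD, or vehicle. Cold allodynia was scored as brisk hindpaw withdrawal to acetone applied to the affected paw, over five applications, before dosing and hourly for 3 h. Percent inhibition is relative to the time-zero responses. Two-way repeated-measures ANOVA with Bonferroni test.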

[23] = Cmax in rat at 10 mg/kg, po; format: ADME, organism-based; set-up: dose 10 mg/kg, route oral; conditions: in vivo; procedure, shortened: as §1
[24] = AUClast in rat at 10 mg/kg, po; format: ADME, organism-based; set-up: dose 10 mg/kg, time 0 - last, route oral; conditions: in vivo; procedure, shortened: as §1
[25] = Oral bioavailability in rat at 10 mg/kg; format: ADME, organism-based; conditions: in vivo; procedure, shortened: as §1
[26] = Half life in rat at 2 mg/kg, iv; format: ADME, organism-based; conditions: in vivo; procedure, shortened: as §1
[27] = Plasma concentration in rat model of complete Freund's adjuvant-induced inflammatory painat 30 mg/kg, po after 2 hrs; format: ADME, organism-based; procedure, shortened: as §3
[28] = Drug uptake in brain of rat model of complete Freund's adjuvant-induced inflammatory pain at 30 mg/kg, po after 2 hrs; format: ADME, organism-based; conditions: read-out: Drug uptake; procedure, shortened: as §3

Voltage-gated inwardly rectifying potassium channel KCNH2, sequence (Q12809 whole entry): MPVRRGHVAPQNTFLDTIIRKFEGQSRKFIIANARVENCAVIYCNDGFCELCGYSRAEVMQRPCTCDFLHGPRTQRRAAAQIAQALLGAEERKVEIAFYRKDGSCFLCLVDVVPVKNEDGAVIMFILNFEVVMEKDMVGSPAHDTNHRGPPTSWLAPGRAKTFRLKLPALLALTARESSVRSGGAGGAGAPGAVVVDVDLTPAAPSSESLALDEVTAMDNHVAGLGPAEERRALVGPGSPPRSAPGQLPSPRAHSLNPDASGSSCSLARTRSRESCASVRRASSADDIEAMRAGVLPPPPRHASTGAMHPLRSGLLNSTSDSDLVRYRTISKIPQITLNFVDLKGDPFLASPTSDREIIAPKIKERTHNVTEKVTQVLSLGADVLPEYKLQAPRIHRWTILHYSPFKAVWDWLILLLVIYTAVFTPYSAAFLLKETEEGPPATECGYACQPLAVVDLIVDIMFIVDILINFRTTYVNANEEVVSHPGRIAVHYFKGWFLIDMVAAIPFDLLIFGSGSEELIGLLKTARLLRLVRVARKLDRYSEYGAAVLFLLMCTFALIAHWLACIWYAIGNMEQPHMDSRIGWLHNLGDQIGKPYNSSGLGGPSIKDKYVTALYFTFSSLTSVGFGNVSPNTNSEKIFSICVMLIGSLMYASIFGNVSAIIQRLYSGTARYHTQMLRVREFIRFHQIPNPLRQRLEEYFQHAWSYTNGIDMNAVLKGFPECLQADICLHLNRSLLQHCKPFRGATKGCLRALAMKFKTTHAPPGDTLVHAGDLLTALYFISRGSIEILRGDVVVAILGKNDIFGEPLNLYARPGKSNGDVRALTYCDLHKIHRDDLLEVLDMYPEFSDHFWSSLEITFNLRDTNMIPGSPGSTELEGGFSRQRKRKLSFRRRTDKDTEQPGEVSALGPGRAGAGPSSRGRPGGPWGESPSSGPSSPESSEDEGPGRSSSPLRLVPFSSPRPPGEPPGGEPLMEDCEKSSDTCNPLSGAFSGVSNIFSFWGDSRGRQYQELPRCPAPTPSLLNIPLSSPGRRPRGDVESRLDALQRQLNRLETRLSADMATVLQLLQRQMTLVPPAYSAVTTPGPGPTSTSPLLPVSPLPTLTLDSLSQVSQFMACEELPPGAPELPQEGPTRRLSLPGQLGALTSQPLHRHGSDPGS

COc1ccccc1-n1nc(C2CC(C)(C)OC(C)(C)C2)cc1-c1ccnc(Cl)c1
pIC50 [1]: 6.60
pIC50 [2]: 6.13

COc1ccccc1-n1nc(C2CC(C)(C)OC(C)(C)C2)cc1-c1csc(Cl)c1
Cmax [3]: 0.369 µg/mL
inhibition at 1 µM (L-type calcium channel): 12%
pIC50 [4]: 8.22
Activity (Rattus norvegicus [5]): inactive
concentration at 1 h [6]: 1.9 µM
pIC50 [1]: 7.55
clearance [7]: 0.954 L/h/kg
AUC(0-t) [8]: 2.66 µg·h/mL
Activity (Rattus norvegicus [9]): Active
bioavailability [10]: 49%
concentration at 1 h [11]: 2.2 µM
pIC50 [2]: 7.21
Vd [12]: 10.2 L/kg
half-life [13]: 10.2 h
pIC50 [14]: 4.59
concentration at 1 h [15]: 1.1 µM

COc1ccccc1-n1nc(C2C[C@H](C)O[C@@H](C)C2)cc1-c1ccc(Cl)cc1 (relative stereo)
remaining at 10 min [16]: 40%
pIC50 [4]: 8.70
remaining at 10 min [17]: 14%

CCOc1ccc(-c2cc(C3CC(C)(C)OC(C)(C)C3)nn2-c2ccccc2OC)cn1
pIC50 [4]: 8.30
pIC50 [1]: 7.36
pIC50 [2]: 6.70

COCCCc1cc(-c2ccc(Cl)cc2)n(-c2ccccc2OC)n1
remaining at 10 min [16]: 58%
inhibition [18]: 50%
inhibition [19]: 50%
remaining at 10 min [17]: 4%

CC1(C)CC(c2cc(-c3ccc(Cl)cc3)n(-c3ccccn3)n2)CC(C)(C)O1
pIC50 [4]: 7.92

COc1ccccc1-n1nc([C@@H]2CCO[C@@H](C(C)C)C2)cc1-c1ccc(Cl)cc1 (relative stereo)
remaining at 10 min [16]: 26%
pIC50 [4]: 7.70
remaining at 10 min [17]: 14%

CC1(C)CC(c2cc(-c3ccc(Cl)cc3)n(-c3ccncc3)n2)CC(C)(C)O1
pIC50 [4]: 8.15

COc1ccccc1-n1nc(C2CC(C)(C)OC(C)(C)C2)cc1-c1ccc(C#N)cc1
pIC50 [4]: 9.00
pIC50 [1]: 7.07
pIC50 [2]: 6.89

COc1ccccc1-n1nc(C2CCOC(C)(C)C2)cc1-c1ccc(Cl)cc1 (stereo not given)
remaining at 10 min [16]: 98%
pIC50 [4]: 8.70
pIC50 [1]: 7.26
pIC50 [2]: 6.82
remaining at 10 min [17]: 21%

COc1ccccc1-n1nc(C2CC(C)(C)OC(C)(C)C2)cc1-c1ccc(C)nc1
pIC50 [4]: 8.22

CCN(CC)c1ccccc1-n1nc(C2CC(C)(C)OC(C)(C)C2)cc1-c1ccc(Cl)cc1
pIC50 [4]: 9.00
pIC50 [1]: 7.00
pIC50 [2]: 6.23

COc1ccccc1-n1nc([C@H]2C[C@@H](C)O[C@@H](C)C2)cc1-c1ccc(Cl)cc1
remaining at 10 min [16]: 64%
pIC50 [4]: 8.52
pIC50 [1]: 7.92
pIC50 [2]: 7.04
remaining at 10 min [17]: 18%

COc1ccccc1-n1nc(C2=CC(C)(C)OC(C)(C)C2)cc1-c1ccc(Cl)cc1
remaining at 10 min [16]: 96%
pIC50 [4]: 8.52
remaining at 10 min [17]: 37%

CCOc1ccc(-c2cc(C3CC(C)(C)OC(C)(C)C3)nn2-c2ccccc2OC)cc1
pIC50 [4]: 8.70
pIC50 [1]: 7.54
pIC50 [2]: 7.21

COc1ccccc1-n1nc(C2CCOCC2)cc1-c1ccc(Cl)cc1
remaining at 10 min [16]: 75%
pIC50 [4]: 7.52
remaining at 10 min [17]: 8%

COc1ccccc1-n1nc([C@@H]2CCO[C@H](C(C)C)C2)cc1-c1ccc(Cl)cc1 (relative stereo)
remaining at 10 min [16]: 66%
pIC50 [4]: 8.15
remaining at 10 min [17]: 21%

COc1ccccc1-n1nc(C2CC(C)(C)OC(C)(C)C2)cc1-c1ccc(Cl)cc1
Vd [20]: 33.3 L/kg
remaining at 10 min [16]: 97%
clearance [21]: 2.22 L/h/kg
inhibition in vivo at 30 mg/kg (Rattus norvegicus [22]): 51%
Cmax [23]: 0.127 µg/mL
inhibition at 1 µM (L-type calcium channel): 0%
pIC50 [4]: 9.00
Activity (Rattus norvegicus [5]): inactive
pIC50 [1]: 7.80
Activity (Rattus norvegicus [9]): Active
pIC50 [2]: 7.62
AUC(0-t) [24]: 1.5 µg·h/mL
bioavailability [25]: 36%
half-life [26]: 15.4 h
concentration at 2 h [27]: 0.7 µM
pIC50 [14]: 4.70
concentration at 2 h [28]: 1.2 µM
remaining at 10 min [17]: 96%
